Reference: ChEMBL document CHEMBL4619810, “Fluorescent H2 Receptor Squaramide-Type Antagonists: Synthesis, Characterization, and Applications” (ACS Med Chem Lett, 2020)
Active and inactive are the calls of the source. The calls are words filed in the database; no cut-off is given here.

Key:
[1] = molecular target: T1, Histamine H2 receptor (Homo sapiens, UniProt P25021); assay: Displacement of [3H]UR-DE257 from Gsalphas-coupled human H2R expressed in baculovirus infected Sf9 cells incubated for 60 mins by scintillation counting method
[2] = molecular target: T1, Histamine H2 receptor; assay: Binding affinity to human H2R expressed in human HEK293T cells incubated for 60 mins by automated cell imaging analysis; type: cell-based, HEK-293T
[3] = system: HEK-293T; assay: Cytotoxicity against human HEK293T cells assessed as reduction in cell viability at 3000 nM incubated for 60 mins by H33342 staining based imaging analysis; conditions: 1 h, 3 µM
[4] = molecular target: T1, Histamine H2 receptor; assay: Binding affinity to human H2R expressed in human HEK293T cells incubated for 90 mins by flowcytometry; type: cell-based, HEK-293T
How it was run: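 Flow cytometric saturation binding of fluorescent ligands on suspended HEK293T-hH2R-qs5 cells, 90 min incubation; pKd reported as mean ± SEM from three independent experiments, each in duplicate.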

[5] = system: HEK-293T; assay: Cytotoxicity against human HEK293T cells assessed as reduction in cell viability at 3000 nM incubated for 90 mins by flow cytometry analysis; type: cell-based; conditions: 1.5 h, 3 µM
[6] = system: HEK-293T; assay: Cytotoxicity against human HEK293T cells assessed as reduction in cell viability at 500 nM incubated for 90 mins by flow cytometry analysis; type: cell-based; conditions: 1.5 h, 0.5 µM
[7] = molecular target: T1, Histamine H2 receptor; assay: Agonist activity at human H2R expressed in human HEK293T cells assessed as effect on beta-arrestin2 recruitment incubated for 60 mins by brightglo-reagent based assay; type: cell-based; conditions: HEK-293T
[8] = molecular target: T1, Histamine H2 receptor; conditions: Sf9
[9] = molecular target: T1, Histamine H2 receptor; assay: Binding affinity to human H2R expressed in human HEK293T cells incubated for 60 mins by imaging flow cytometry analysis; type: cell-based, HEK-293T; conditions: for Ka: HEK-293T
[10] = system: HEK-293T; assay: Cytotoxicity against human HEK293T cells assessed as reduction in cell viability at 500 nM incubated for 60 mins by H33342 staining based imaging analysis; conditions: 1 h, 0.5 µM
[11] = molecular target: T1, Histamine H2 receptor; assay: Binding affinity to H2R in human HEK293T cell membrane assessed as drug localization at 250 nM incubated for 60 mins followed by compound washoff by confocal microscopy analysis; type: cell-based; conditions: HEK-293T
How it was run: (§1)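 Adherent HEK293T-hH2R-qs5 cells incubated with fluorescent ligand 60 min at rt, then washed; Hoechst 33342 nuclear counterstain; famotidine (300-fold excess) defines nonspecific binding; membrane localization imaged by automated cell imaging.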

[12] = system: HEK-293T; assay: Cytotoxicity against human HEK293T cells assessed as reduction in cell viability at 1000 nM incubated for 60 mins by H33342 staining based imaging analysis; conditions: 1 h, 1 µM
[13] = molecular target: T1, Histamine H2 receptor; assay: Binding affinity to H2R in human HEK293T cell membrane assessed as drug localization at 100 nM in presence of famotidine incubated for 20 mins by confocal microscopy analysis; type: cell-based; conditions: HEK-293T
How it was run: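 HEK293T-hH2R-qs5 cells incubated with fluorescent ligand (100 nM) for 20 min at rt in the presence of famotidine (300-fold excess) to define nonspecific binding; membrane localization imaged by confocal laser scanning microscopy, 63x/1.40 oil objective.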

[14] = molecular target: T1, Histamine H2 receptor; assay: Binding affinity to H2R in human HEK293T cell membrane assessed as drug localization at 100 nM incubated for 20 mins by confocal microscopy analysis; type: cell-based; conditions: HEK-293T
How it was run: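 Live HEK293T-hH2R-qs5 cells exposed to fluorescent ligand at 100 nM, 20 min, room temperature; receptor binding at the cell membrane visualized by confocal laser scanning microscopy (63x/1.40 oil immersion objective).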

[15] = molecular target: T1, Histamine H2 receptor; assay: Binding affinity to H2R in human HEK293T cell membrane assessed as drug localization at 75 nM incubated for 60 mins followed by compound washoff by confocal microscopy analysis; type: cell-based; conditions: HEK-293T; how it was run: as §1
[16] = molecular target: T1, Histamine H2 receptor; assay: Binding affinity to H2R in human HEK293T cell membrane assessed as drug localization at 500 nM incubated for 60 mins followed by compound washoff by confocal microscopy analysis; type: cell-based; conditions: HEK-293T; how it was run: as §1
[17] = system: HEK-293T; assay: Cytotoxicity against human HEK293T cells assessed as reduction in cell viability at 3500 nM incubated for 90 mins by flow cytometry analysis; type: cell-based; conditions: 1.5 h, 3.5 µM
[18] = molecular target: Histamine H2 receptor (Rattus norvegicus, UniProt P25102); assay: Displacement of [125I]-aminopotentidine from rat H2R expressed in human COS7 cells incubated for 90 mins gamma counting method; type: cell-based, COS-7
[19] = system: HEK-293T; assay: Cytotoxicity against human HEK293T cells assessed as reduction in cell viability at 150 nM incubated for 60 mins by H33342 staining based imaging analysis; conditions: 1 h, 0.15 µM
[20] = system: HEK-293T; assay: Cytotoxicity against human HEK293T cells assessed as reduction in cell viability at 100 nM incubated for 90 mins by flow cytometry analysis; type: cell-based; conditions: 1.5 h, 0.1 µM
[21] = molecular target: T1, Histamine H2 receptor; assay: Binding affinity to H2R (unknown origin)
[22] = molecular target: T1, Histamine H2 receptor; assay: Binding affinity to human H2R expressing Sf9 cells incubated for 60 mins by microbeta scintillation counter method

T1 sequence (P25021 whole entry): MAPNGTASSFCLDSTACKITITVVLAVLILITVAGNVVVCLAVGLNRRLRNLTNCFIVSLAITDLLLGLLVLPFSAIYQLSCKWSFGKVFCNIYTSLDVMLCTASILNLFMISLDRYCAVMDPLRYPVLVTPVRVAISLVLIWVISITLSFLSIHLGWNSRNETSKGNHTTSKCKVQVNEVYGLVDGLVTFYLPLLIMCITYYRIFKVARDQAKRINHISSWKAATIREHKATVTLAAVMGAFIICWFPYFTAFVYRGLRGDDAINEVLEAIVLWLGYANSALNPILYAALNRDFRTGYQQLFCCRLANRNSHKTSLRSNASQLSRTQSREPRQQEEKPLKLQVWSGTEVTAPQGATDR
Chain of Histamine H2 receptor (Rattus norvegicus, UniProt P25102) (P25102 whole entry): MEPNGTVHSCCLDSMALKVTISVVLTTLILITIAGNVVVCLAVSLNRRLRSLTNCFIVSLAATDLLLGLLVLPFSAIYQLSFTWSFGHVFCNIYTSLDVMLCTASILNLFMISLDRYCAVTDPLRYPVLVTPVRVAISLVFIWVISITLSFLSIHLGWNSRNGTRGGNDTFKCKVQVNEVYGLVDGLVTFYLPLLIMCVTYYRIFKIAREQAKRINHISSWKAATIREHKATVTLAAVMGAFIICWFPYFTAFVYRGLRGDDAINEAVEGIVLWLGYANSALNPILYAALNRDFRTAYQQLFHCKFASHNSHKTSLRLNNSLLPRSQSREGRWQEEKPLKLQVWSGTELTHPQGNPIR

Row | Compound | Ki [1] | Kd [2] | Kd [4] | Activity [6] | Activity [7] | pKb [8] | other results
1 | CC1(C)C(/C=C/C=C/C=C2\N(CCCCCC(=O)NCCCCNc3c(NCCCOc4cccc(CN5CCCCC5)c4)c(=O)c3=O)c3ccccc3C2(C)C)=[N+](CCCCS(=O)(=O)[O-])c2ccccc21.O=C(O)C(F)(F)F.O=C(O)C(F)(F)F | 324 nM | 170 nM | 562 nM | – | – | – | Activity [3]: Non-Toxic; Activity [5]: Non-Toxic
2 | Cc1cc(/C=C/C=C/c2ccc(N(C)C)cc2)cc(C)[n+]1CCCCCCNc1c(NCCCOc2cccc(CN3CCCCC3)c2)c(=O)c1=O.O=C(O)C(F)(F)F.O=C([O-])C(F)(F)F | 19.5 nM | – | 14.5 nM | Non-Toxic | inactive | 7.21 | –
3 | CC1(C)C(/C=C/C=C/C=C2\N(CCCCCC(=O)NCCCCNc3c(NCCCOc4cccc(CN5CCCCC5)c4)c(=O)c3=O)c3cc(S(=O)(=O)O)ccc3C2(C)C)=[N+](CCCCS(=O)(=O)[O-])c2ccccc21 | 2040 nM | – | – | – | inactive | – | –
4 | Cc1cc(/C=C/C=C/c2ccc(N(C)C)cc2)cc(C)[n+]1CCCCNc1c(NCCCOc2cccc(CN3CCCCC3)c2)c(=O)c1=O.O=C(O)C(F)(F)F.O=C([O-])C(F)(F)F | 17.8 nM | 74.1 nM | 28.2 nM | Non-Toxic | – | – | Kd [9]: 87.1 nM; Activity [10]: Non-Toxic
5 | Cc1cc(/C=C/C=C/c2ccc(N(C)C)cc2)cc(C)[n+]1CCCCCCCNc1c(NCCCOc2cccc(CN3CCCCC3)c2)c(=O)c1=O.O=C(O)C(F)(F)F.O=C([O-])C(F)(F)F | 17.4 nM | 89.1 nM | 18.6 nM | Non-Toxic | inactive | 7.85 | Kd [9]: 64.6 nM; Ka [9]: 0.0043 min⁻¹ nM⁻¹; Activity [11]: Active; Activity [12]: Non-Toxic; Activity [13]: Active; Activity [14]: Active
6 | CC1(C)C(/C=C/C=C/C=C2\N(CCCCCC(=O)NCCCCCCNc3c(NCCCOc4cccc(CN5CCCCC5)c4)c(=O)c3=O)c3ccccc3C2(C)C)=[N+](CCCCS(=O)(=O)[O-])c2ccccc21.O=C(O)C(F)(F)F.O=C(O)C(F)(F)F | 77.6 nM | 16.2 nM | 47.9 nM | Non-Toxic | – | 6.49 | Ka [9]: 0.0009 to 0.002 min⁻¹ nM⁻¹; Activity [15]: Active; Activity [13]: Active; Activity [14]: Active; Activity [10]: Non-Toxic
7 | CC1(C)C(/C=C/C=C/C=C2\N(CCCCCC(=O)NCCCCCCNc3c(NCCCOc4cccc(CN5CCCCC5)c4)c(=O)c3=O)c3cc(S(=O)(=O)O)ccc3C2(C)C)=[N+](CCCCS(=O)(=O)[O-])c2ccccc21.O=C(O)C(F)(F)F.O=C(O)C(F)(F)F | 1320 nM | 447 nM | – | – | – | – | Activity [3]: Non-Toxic; Activity [16]: Active
8 | C[N+]1=C(/C=C/C=C/C=C2\N(CCCCCC(=O)NCCCCNc3c(NCCCOc4cccc(CN5CCCCC5)c4)c(=O)c3=O)c3ccccc3C2(C)C)C(C)(C)c2ccccc21.O=C(O)C(F)(F)F.O=C([O-])C(F)(F)F | 269 nM | 120 nM | 288 nM | – | – | – | Activity [17]: Non-Toxic; Activity [10]: Non-Toxic
9 | CNc1ccccc1C(=O)NCCN/C(=N\C#N)NCCCOc1cccc(CN2CCCCC2)c1 | – | – | – | – | – | – | Ki [18]: < 100 nM
10 | C[N+]1=C(/C=C/C=C/C=C2\N(CCCCCC(=O)NCCCCCCNc3c(NCCCOc4cccc(CN5CCCCC5)c4)c(=O)c3=O)c3ccccc3C2(C)C)C(C)(C)c2ccccc21.O=C(O)C(F)(F)F.O=C([O-])C(F)(F)F | 21.4 nM | 15.1 nM | 12.9 nM | – | inactive | 7.73 | Ka [9]: 0.0009 to 0.002 min⁻¹ nM⁻¹; Activity [19]: Non-Toxic; Activity [20]: Non-Toxic; Activity [15]: Active; Activity [13]: Active; Activity [14]: Active
11 | CC1(C)C(/C=C/C=C/C=C2\N(CCCCCC(=O)NCCCCCNc3c(NCCCOc4cccc(CN5CCCCC5)c4)c(=O)c3=O)c3ccccc3C2(C)C)=[N+](CCCCS(=O)(=O)[O-])c2ccccc21 | – | – | – | – | – | – | pKb [21]: 6.89
12 | [3H]CC([3H])C(=O)NCCCCCCNc1c(NCCCOc2cccc(CN3CCCCC3)c2)c(=O)c1=O (centres undefined) | – | – | – | – | – | – | Kd [22]: 31 nM
13 | N#CN=C(NCCCCCCCCNc1ccc([N+](=O)[O-])c2n[o+][n-]c12)NCCCOc1cccc(CN2CCCCC2)c1 | – | – | – | – | – | – | Ki [18]: < 100 nM
